Data: ChEMBL document CHEMBL1126564, “Synthesis and antimicrobial evaluation of a series of 7-[3-amino (or aminomethyl)-4-aryl (or cyclopropyl)-1-pyrrolidinyl]-4-quinolone- and -1,8-naphthyridone-3-carboxylic acids” (1993)
≈ marks a conversion by molar mass, not a printed value.

Key:
Type in all cases: functional
[1] = test system: Escherichia coli; test: Minimum inhibitory concentration against Escherichia coli Vogel
In short: (§1)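 Standard microdilution method against a panel of five Gram-negative and five Gram-positive bacterial strains. The MIC (µg/mL) was recorded for each strain.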

[2] = test system: Staphylococcus aureus; test: Minimum inhibitory concentration against Staphylococcus aureus H-228; in short: as §1
[3] = test system: Enterococcus faecalis; test: Minimum inhibitory concentration against […] MGH-2; in short: as §1
[4] = test system: Staphylococcus aureus; test: Minimum inhibitory concentration against Staphylococcus aureus UC-76; in short: as §1
[5] = species on record: Mus musculus; test: Median protective dose determined in acute lethal system infection caused by Escherichia coli vogel in CD-1 mice (single dose perorally); details: po, read-out: PD50
In short: (§2)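 Acute lethal systemic infection in female Charles River CD-1 mice; compound given once, orally (po) or subcutaneously (sc), at the time of challenge. Median protective dose (PD50, mg/kg) derived from survival.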

[6] = test system: Klebsiella pneumoniae; test: Minimum inhibitory concentration against Klebsiella pneumoniae MGH-2; in short: as §1
[7] = test system: Enterobacter cloacae; test: Minimum inhibitory concentration against […] MA-2646; in short: as §1
[8] = test system: Streptococcus pneumoniae; test: Minimum inhibitory concentration against Streptococcus pneumoniae SV-1; in short: as §1
[9] = test system: Providencia rettgeri; test: Minimum inhibitory concentration against Providencia rettgeri M-1771; in short: as §1
[10] = test system: Pseudomonas aeruginosa; test: Minimum inhibitory concentration against Pseudomonas aeruginosa UI-18; in short: as §1
[11] = test system: Streptococcus pyogenes; test: Minimum inhibitory concentration against Streptococcus pyogenes C-203; in short: as §1
[12] = test system: Mus musculus; test: Median protective dose determined in acute lethal system infection caused by Escherichia coli vogel in CD-1 mice (single dose sc); details: read-out: PD50; in short: as §2
[13] = test system: Mus musculus; test: Median protective dose determined in acute lethal system infection caused by Streptococcus pyogenes C-203 in CD-1 mice (single dose sc); details: read-out: PD50; in short: as §2
[14] = species on record: Mus musculus; test: Median protective dose determined in acute lethal system infection caused by Streptococcus pyogenes C-203 in CD-1 mice (single dose perorally); details: po, read-out: PD50; in short: as §2
[15] = Escherichia coli, read-out: MIC
[16] = Staphylococcus aureus, read-out: MIC
[17] = Enterococcus faecalis, read-out: MIC
[18] = Klebsiella pneumoniae, read-out: MIC
[19] = Enterobacter cloacae, read-out: MIC
[20] = Streptococcus pneumoniae, read-out: MIC
[21] = Providencia rettgeri, read-out: MIC
[22] = Pseudomonas aeruginosa, read-out: MIC
[23] = Streptococcus pyogenes, read-out: MIC

Structure (SMILES)	MIC [1, 15] [µg/mL]	MIC [2, 16] [µg/mL]	MIC [3, 17] [µg/mL]	MIC [4, 16] [µg/mL]	ED50 [5] [mg/kg]	MIC [6, 18] [µg/mL]	MIC [7, 19] [µg/mL]	MIC [8, 20] [µg/mL]	MIC [9, 21] [µg/mL]	MIC [10, 22] [µg/mL]	MIC [11, 23] [µg/mL]	ED50 [12] [mg/kg]	ED50 [13] [mg/kg]	ED50 [14] [mg/kg]	further results
NC1CN(c2nc3c(cc2F)c(=O)c(C(=O)O)cn3C2CC2)CC1c1ccc(F)cc1 (trans isomer)	0.1 (≈ 0.235 µM)	0.1 (≈ 0.235 µM)	0.1 (≈ 0.235 µM)	0.025 (≈ 0.0586 µM)	18	0.2 (≈ 0.469 µM)	0.1 (≈ 0.235 µM)	0.2 (≈ 0.469 µM)	0.4 (≈ 0.938 µM)	1.6 (≈ 3.75 µM)	0.2 (≈ 0.469 µM)	9			
NC1CN(c2c(F)cc3c(=O)c(C(=O)O)cn(C4CC4)c3c2F)CC1c1ccccc1 (trans isomer)	0.025 (≈ 0.0588 µM)	0.025 (≈ 0.0588 µM)	0.1 (≈ 0.235 µM)	0.013 (≈ 0.0306 µM)	15.5	0.05 (≈ 0.118 µM)	0.025 (≈ 0.0588 µM)	0.1 (≈ 0.235 µM)	0.1 (≈ 0.235 µM)	0.8 (≈ 1.88 µM)	0.1 (≈ 0.235 µM)	7	1.6	10	
NCC1CN(c2nc3c(cc2F)c(=O)c(C(=O)O)cn3C2CC2)CC1c1ccco1 (trans isomer)	0.1 (≈ 0.242 µM)	0.05 (≈ 0.121 µM)	0.05 (≈ 0.121 µM)	0.013 (≈ 0.0315 µM)		0.1 (≈ 0.242 µM)	0.2 (≈ 0.485 µM)	0.025 (≈ 0.0606 µM)	0.2 (≈ 0.485 µM)	0.4 (≈ 0.97 µM)	0.05 (≈ 0.121 µM)		4.2	36	
NCC1CN(c2c(F)cc3c(=O)c(C(=O)O)cn(C4CC4)c3c2F)CC1c1ccccc1 (trans isomer)	0.05 (≈ 0.114 µM)	0.013 (≈ 0.0296 µM)	0.013 (≈ 0.0296 µM)	0.003 (≈ 0.00683 µM)		0.05 (≈ 0.114 µM)	0.05 (≈ 0.114 µM)	0.013 (≈ 0.0296 µM)	0.1 (≈ 0.228 µM)	0.8 (≈ 1.82 µM)	0.013 (≈ 0.0296 µM)		1.6	10	
NC1CN(c2nc3c(cc2F)c(=O)c(C(=O)O)cn3C2CC2)CC1c1ccccc1 (stereo not drawn)	0.1 (≈ 0.245 µM)	0.1 (≈ 0.245 µM)	0.2 (≈ 0.49 µM)	0.05 (≈ 0.122 µM)	11	0.2 (≈ 0.49 µM)	0.1 (≈ 0.245 µM)	0.1 (≈ 0.245 µM)	0.4 (≈ 0.979 µM)	1.6 (≈ 3.92 µM)	0.2 (≈ 0.49 µM)	6.5			
COc1ccccc1C1CN(c2nc3c(cc2F)c(=O)c(C(=O)O)cn3C2CC2)CC1N (stereo in doubt)					37							28	22	44	MIC [1]: 0.2 µg/mL (≈ 0.456 µM); MIC [2]: 0.1 µg/mL (≈ 0.228 µM); MIC [3]: 0.2 µg/mL (≈ 0.456 µM); MIC [4]: 0.05 µg/mL (≈ 0.114 µM); MIC [6]: 0.4 µg/mL (≈ 0.912 µM); MIC [7]: 0.2 µg/mL (≈ 0.456 µM); MIC [8]: 0.1 µg/mL (≈ 0.228 µM); MIC [9]: 0.8 µg/mL (≈ 1.82 µM); MIC [10]: 3.1 µg/mL (≈ 7.07 µM); MIC [11]: 0.2 µg/mL (≈ 0.456 µM)
Nc1ccc(C2CN(c3c(F)cc4c(=O)c(C(=O)O)cn(C5CC5)c4c3F)CC2N)cc1 (trans isomer)	0.05 (≈ 0.114 µM)	0.1 (≈ 0.227 µM)	0.1 (≈ 0.227 µM)	0.025 (≈ 0.0568 µM)	10	0.1 (≈ 0.227 µM)	0.05 (≈ 0.114 µM)	0.1 (≈ 0.227 µM)	0.2 (≈ 0.454 µM)	0.8 (≈ 1.82 µM)	0.1 (≈ 0.227 µM)	1.6			
CC(C)c1ccc(C2CN(c3c(F)cc4c(=O)c(C(=O)O)cn(C5CC5)c4c3F)CC2N)cc1 (trans isomer)	0.4 (≈ 0.856 µM)	0.05 (≈ 0.107 µM)	0.2 (≈ 0.428 µM)	0.025 (≈ 0.0535 µM)		0.4 (≈ 0.856 µM)	0.4 (≈ 0.856 µM)	0.2 (≈ 0.428 µM)	0.4 (≈ 0.856 µM)	3.1 (≈ 6.63 µM)	0.2 (≈ 0.428 µM)		90	100	
NCC1CN(c2nc3c(cc2F)c(=O)c(C(=O)O)cn3C2CC2)CC1c1ccccc1 (trans isomer)	0.05 (≈ 0.118 µM)	0.025 (≈ 0.0592 µM)	0.025 (≈ 0.0592 µM)	0.006 (≈ 0.0142 µM)		0.05 (≈ 0.118 µM)	0.05 (≈ 0.118 µM)	0.013 (≈ 0.0308 µM)	0.1 (≈ 0.237 µM)	0.8 (≈ 1.89 µM)	0.025 (≈ 0.0592 µM)		4.5	27	
NC1CN(c2c(F)cc3c(=O)c(C(=O)O)cn(C4CC4)c3c2F)CC1c1ccc(F)cc1 (trans isomer)	0.1 (≈ 0.226 µM)	0.025 (≈ 0.0564 µM)	0.1 (≈ 0.226 µM)	0.013 (≈ 0.0293 µM)		0.1 (≈ 0.226 µM)	0.1 (≈ 0.226 µM)	0.1 (≈ 0.226 µM)	0.2 (≈ 0.451 µM)	1.6 (≈ 3.61 µM)	0.1 (≈ 0.226 µM)		40	44	
NC1CN(c2c(F)cc3c(=O)c(C(=O)O)cn(C4CC4)c3c2F)CC1c1ccc(O)cc1 (trans isomer)	0.1 (≈ 0.227 µM)	0.1 (≈ 0.227 µM)	0.1 (≈ 0.227 µM)	0.025 (≈ 0.0566 µM)	100	0.1 (≈ 0.227 µM)	0.1 (≈ 0.227 µM)	0.1 (≈ 0.227 µM)	0.2 (≈ 0.453 µM)	1.6 (≈ 3.62 µM)	0.1 (≈ 0.227 µM)	50			
Nc1ccc(C2CN(c3nc4c(cc3F)c(=O)c(C(=O)O)cn4C3CC3)CC2N)cc1 (trans isomer)	0.1 (≈ 0.236 µM)	0.2 (≈ 0.472 µM)	0.2 (≈ 0.472 µM)	0.05 (≈ 0.118 µM)	24	0.2 (≈ 0.472 µM)	0.1 (≈ 0.236 µM)	0.2 (≈ 0.472 µM)	0.4 (≈ 0.945 µM)	1.6 (≈ 3.78 µM)	0.2 (≈ 0.472 µM)	3.1			
